Data set [1] in a line: Stability in presence of 10 mM glutathione in pH 7.0 aqueous buffer after 3 hrs. The following applies: pH 7, 3 h. The class given is physicochemical. Summed up: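 Equimolar glutathione and CPD derivative, each at 10 mM, incubated in aqueous buffer at pH 7 for 3 h. Consumption of the starting dione monitored.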
A further data set concerns the target T1, Thromboxane A2 receptor (Homo sapiens, UniProt P21731).
T1 sequence (P21731 whole entry): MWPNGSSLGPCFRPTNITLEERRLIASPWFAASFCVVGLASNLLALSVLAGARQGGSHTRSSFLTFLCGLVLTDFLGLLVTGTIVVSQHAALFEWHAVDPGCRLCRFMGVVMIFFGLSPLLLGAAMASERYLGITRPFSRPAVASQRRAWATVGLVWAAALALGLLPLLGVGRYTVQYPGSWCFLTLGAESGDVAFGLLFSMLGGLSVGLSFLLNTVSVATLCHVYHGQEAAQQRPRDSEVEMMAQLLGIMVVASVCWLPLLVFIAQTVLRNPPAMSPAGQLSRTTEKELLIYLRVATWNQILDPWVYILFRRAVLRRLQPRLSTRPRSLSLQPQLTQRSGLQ
Nature of the data set: Antagonist activity against human thromboxane A2 receptor alpha expressed in QBI-HEK293A cells assessed as reduction in I-BOP-induced inositol monophosphate production incubated for 15 to 60 mins before I-BOP addition by HTRF assay. The class given is functional, cell-based, HEK293-A. Summed up: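 Stably transfected HEK-293 cells expressing human TP receptor α preincubated 15 min with a range of antagonist concentrations, then stimulated with agonist I-BOP at 0.2 nM. IP1 (metabolite of IP3) quantified after a further 1 h as the activation read-out. IC50 from concentration–response curves; mean and SD of one or more assays run in triplicate.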
(TR-FRET usually uses a lanthanide donor and a delayed reading to cut background.)

For data set [2], the target named is T2, Thromboxane A2 receptor (Homo sapiens) (UniProt P21731).
T2 sequence (whole entry): T1 sequence (P21731 whole entry)
Put plainly: Irreversible antagonist activity against human thromboxane A2 receptor alpha expressed in QBI-HEK293A cells assessed as reduction in I-BOP-induced inositol monophosphate production at 1 uM incubated for 15 to 60 mins before I-BOP addition and measured after 6 consecutive drug washout by HTRF assay. The class given is functional, cell-based. The following applies: HEK293-A. Summed up:
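Washout variant: hTP cells preincubated 15 min with compound (1 μM; 10 μM for some), then 6 consecutive wash cycles of ~50-fold dilution each before 0.8 nM I-BOP. Relative IP1 determined. Controls received I-BOP alone or no treatment; ANOVA with Dunnett's test against the +I-BOP condition.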

Data set [3] concerns the target T2, Thromboxane A2 receptor (Homo sapiens). Nature of the data set: Antagonist activity against human thromboxane A2 receptor alpha expressed in QBI-HEK293A cells assessed as reduction in I-BOP-induced inositol monophosphate production at 1 uM incubated for 15 to 60 mins before I-BOP addition by HTRF assay. It counts as functional, cell-based. The following applies: HEK293-A. Put shortly:
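hTP-expressing HEK-293 cells exposed to 1 μM antagonist for 15 or 60 min, then 0.8 nM I-BOP added without washing. Relative IP1 levels measured. Controls received I-BOP alone or no treatment.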

Data set [4] has the same target. Put plainly: Reversible antagonist activity against human thromboxane A2 receptor alpha expressed in QBI-HEK293A cells assessed as reduction in I-BOP-induced inositol monophosphate production at 1 uM incubated for 15 to 60 mins before I-BOP addition and measured after 4 consecutive drug washout by HTRF assay. The class given is functional, cell-based. The following applies: HEK293-A. Summed up: (§1)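 TP receptor α HEK-293 cells given 1 μM compound for 15 or 60 min, then four consecutive wash cycles, each about 50-fold dilution and separated by 15 min equilibration, before 0.8 nM I-BOP. IP1 then measured. Controls received I-BOP alone or no treatment; ANOVA with Dunnett's test against the […] at each time.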

The target is the same in data set [5]. The following applies: HEK293-A, 1 uM.
For data set [6] the target is unchanged. Put plainly: Irreversible antagonist activity against human thromboxane A2 receptor alpha expressed in QBI-HEK293A cells assessed as reduction in I-BOP-induced inositol monophosphate production at 1 uM incubated for 15 to 60 mins before I-BOP addition and measured after 4 consecutive drug washout by HTRF assay. It counts as functional, cell-based. The note with it: HEK293-A. Summed up:
as §1

The target is the same in data set [7]. Put plainly: Irreversible antagonist activity against human thromboxane A2 receptor alpha expressed in QBI-HEK293A cells assessed as reduction in I-BOP-induced inositol monophosphate production at 1 uM at 4 degC incubated for 15 to 60 mins before I-BOP addition and measured after 6 consecutive drug washout by HTRF assay. It counts as functional, cell-based. The note with it: HEK293-A. Put shortly:
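Six-wash washout protocol (each wash ~50-fold dilution) run at 4 °C to suppress endocytosis and receptor trafficking. Human TP receptor-expressing cells, then I-BOP stimulation and IP1 read-out.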

The test system of a further data set is Plasma. Put plainly: Stability in CD1 mouse plasma at 1 uM after 1 hr at 37 degC by UPLC-ESI-MS/MS method. The class given is ADME, cell-free. Put shortly: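 Free compound concentration followed during 1 h incubation in plasma.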
The target of data set [8] is T3, Prostaglandin E2 receptor EP1 subtype (Homo sapiens) (UniProt P34995).
T3 sequence (whole entry): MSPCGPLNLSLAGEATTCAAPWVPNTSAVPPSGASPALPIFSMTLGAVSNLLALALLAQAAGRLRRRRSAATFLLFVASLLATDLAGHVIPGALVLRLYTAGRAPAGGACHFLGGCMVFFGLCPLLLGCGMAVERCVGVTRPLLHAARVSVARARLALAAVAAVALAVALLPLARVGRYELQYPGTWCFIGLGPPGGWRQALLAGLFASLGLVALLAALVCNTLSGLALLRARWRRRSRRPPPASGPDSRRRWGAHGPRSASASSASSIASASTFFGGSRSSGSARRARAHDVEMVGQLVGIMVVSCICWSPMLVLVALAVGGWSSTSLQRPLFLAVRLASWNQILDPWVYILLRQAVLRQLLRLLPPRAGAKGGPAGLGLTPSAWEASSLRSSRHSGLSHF
Nature of the data set: Antagonist activity against human EP1 receptor expressed in QBI-HEK293A cells assessed as reduction in 17-PGE2-induced inositol monophosphate production at 1 uM incubated for 15 to 60 mins before […] addition by HTRF assay. The following applies: HEK293-A. The class given is functional, cell-based.

Calls of active or inactive are those of the source. No cut-off for these calls is given here.

For the compound `Cc1cccc(C)c1C1C(=O)CCC1=O`, the Stability entry in data set [1] is reported as “Stable”.
One may read the IC50 as the concentration at which inhibition is half-maximal. For the compound `O=C1C(c2ccc(F)cc2)=C(O)CC1Cc1cccc2c1CCC(NS(=O)(=O)c1ccc(Cl)cc1)C2` (centres undefined), the IC50 at Thromboxane A2 receptor was determined as 6.5 nM. The inhibition entry in data set [2] was “Active”.
With `O=C(O)Cc1cccc2c1CCC(NS(=O)(=O)c1ccc(Cl)cc1)C2` (centres undefined), at Thromboxane A2 receptor, the IC50 amounted to 10.7 nM. Moreover, the inhibition entry in data set [3], in [4] and in [5] was “Active” throughout.
For `COc1ccc(C2=C(O)CC(Cc3cccc4c3CCC(NS(=O)(=O)c3ccc(Cl)cc3)C4)C2=O)cc1` (centres undefined), the IC50 at Thromboxane A2 receptor came out at 0.052 nM. Besides, the inhibition entry in data set [3] and in data set [6] was “Active” in each case.
As to `Cc1cccc(C)c1C1=C(O)CC(Cc2cccc3c2CCCC3)C1=O` (centres undefined), on Thromboxane A2 receptor, the 50% inhibitory concentration (IC50) stood at 891 nM. Further, the inhibition result in [4] was “Active”.
Regarding `Cc1cccc(C)c1C1=C(OCC(C)C)CC(Cc2cccc3c2CCC(NS(=O)(=O)c2ccc(Cl)cc2)C3)C1=O` (centres undefined), the IC50 on Thromboxane A2 receptor was 2760 nM.
With `O=C1C(c2ccccc2)=C(O)CC1Cc1cccc2c1CCC(NS(=O)(=O)c1ccc(Cl)cc1)C2` (centres undefined), the IC50 on Thromboxane A2 receptor came out at 3.9 nM. Also, the inhibition entry in data set [2] was “Active”.
On to `O=C1C(c2ccccc2)=C(O)CC1Cc1cccc(CCNS(=O)(=O)c2ccc(Cl)cc2)c1` (single isomer, unassigned; (+)), for which the inhibition result in data set [2] is “Active”.
With `O=C1C(C2CCCCC2)=C(O)CC1Cc1cccc(CCNS(=O)(=O)c2ccc(Cl)cc2)c1` (centres undefined), the IC50 on Thromboxane A2 receptor worked out at 892 nM. In data set [4], the inhibition entry was “Active”.
For the compound `Cc1cccc(C)c1C1=C(O)CC(Cc2cccc3c2CCC(NS(=O)(=O)c2ccc(Cl)cc2)C3)C1=O` (centres undefined), at Thromboxane A2 receptor, the IC50 worked out at 0.015 nM. For the same compound, the inhibition entry in [3], in data set [6], in data set [2] and in data set [7] was “Active” each time. For the same compound, the Stability entry in the data set with Plasma is recorded as “Stable”. Also, in data set [8], the inhibition entry was “inactive”.
As for `O=C(O)CCc1cccc(CCNS(=O)(=O)c2ccc(Cl)cc2)c1`, the inhibition entry in data set [4] is “Active”.
Take `Cc1ccc2c(c1CCC(=O)O)CC[C@@H](NS(=O)(=O)c1ccc(Cl)cc1)C2` [TERUTROBAN]: on Thromboxane A2 receptor, the IC50 was 16.4 nM.
As to `CC1=C(O)CC(Cc2cccc3c2CCC(NS(=O)(=O)c2ccc(Cl)cc2)C3)C1=O` (centres undefined), the IC50 on Thromboxane A2 receptor stood at 11.2 nM. The inhibition entry in data set [3] and in [4] was “Active” throughout.
`O=C1C(Cc2ccccc2)=C(O)CC1Cc1cccc2c1CCC(NS(=O)(=O)c1ccc(Cl)cc1)C2` (centres undefined): the IC50 on Thromboxane A2 receptor is 29.2 nM. Also, the inhibition result in [2] is “Active”.
Take `O=C1C(c2ccccc2)=C(O)CC1Cc1cccc(CCNS(=O)(=O)c2ccc(Cl)cc2)c1` (racemic) [listing 1 of 2 here]: in data set [2], the inhibition entry is “Active”.
As for `O=C1C(c2ccccc2)=C(O)CC1Cc1cccc(CCNS(=O)(=O)c2ccc(Cl)cc2)c1` (racemic) [listing 2 of 2 here], the IC50 on Thromboxane A2 receptor was determined as 59 nM.
